A word on the IC50: it is the point on the concentration scale where inhibition reaches its midpoint. By share remaining is commonly meant the share of the starting amount still present when the sample was taken. Higher therefore signals less turnover.

A short description of data set [1]: Stability in 5 mg/mL K562 extract in lysis buffer. In kind it is in vitro ADME. The note with it: n=2.
Data set [2] deals with K562 cells. The note with it: read-out: Toxicity IC50, control compounds; cited from earlier work.
The conditions of data set [3]: by 24 hours in plasma; cited from earlier work.
The nature of data set [4]: Stability in 50% plasma in phosphate buffered saline. Format: in vitro ADME.
The test system of data set [5] is K562 cells. Kind of data set: Direct toxicity against K562 cells. As to conditions: Homo sapiens, K562, 72 h, read-out: Toxicity IC50. In kind it is cell-based. The method in brief:
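Test compounds were applied directly to K562 cells, without T cells, to measure direct toxicity. n=3.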

SMILES strings stand for the structures. Like-named read-outs stand apart in the source and are kept apart here. Where only a bound is given, the exact number is not on record here.

On to `C/C(=C\CCP(=O)(OCOC(=O)C(C)(C)C)OCOC(=O)C(C)(C)C)CO` [Compound 5], for which, in data set [1], the “K562 extract (4 h, percent remaining)” value is on record as “totally disappeared”. Also, in the data set with K562 cells [2], the IC50 is > 100 µM. Besides, in data set [3], the “percent metabolized in plasma” value is 95%.

For the compound `CCOC(=O)CNP(=O)(CC/C=C(\C)CO)Oc1ccccc1` (centres unmarked) [Compound 6], in the data set with K562 cells [2], the IC50 is > 100 µM. Consider `C/C(=C\CCP(=O)(OCC(=O)OC(C)(C)C)Oc1ccccc1)CO` (centres unmarked) [Compound 7], for which the IC50 in the data set with K562 cells [2] was > 100 µM. Turning to `CCOC(=O)[C@H](C)NP(=O)(CCC=C(C)C)N[C@@H](C)C(=O)OCC` [Compound 12], in data set [4], the share remaining at 24 h is ≥ 70%. As to `CCOC(=O)CNP(=O)(CC/C=C(\C)CO)NCC(=O)OCC` [Compound 16], the IC50 in the data set on K562 cells [5] is 10 to 100 µM.

Regarding `COC(=O)[C@@H](NP(=O)(CC/C=C(\C)CO)N[C@H](C(=O)OC)C(C)C)C(C)C` [Compound 17], the IC50 in the data set on K562 cells [5] was 10 to 100 µM.
